The values below come from PMC3262993 (Chemmedchem, 2009).

Like-named read-outs stand apart in the source and are kept apart here.

In series [1] the test system is tactile allodynia in a paclitaxel-induced neuropathic pain model. The series is described as follows: Tactile allodynia in paclitaxel-induced neuropathic pain model. The note with it: paclitaxel-treated rats; for Effect on mechanical (tactile) allodynia: intraperitoneal administration. The series is classed as in vivo, rat. An outline of the steps: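 Adult male Sprague Dawley rats (120–150 g) were housed three per cage on a 12 h light/dark cycle. Paclitaxel was given at 1.0 mg kg−1 i.p. daily for 4 days (cumulative 4 mg kg−1), with vehicle 10 % Cremophor EL in saline at 1 mL kg−1. Hind-paw mechanical withdrawal was tested daily from day 0 after ≥30 min acclimation on wire mesh. Test compound was given i.p.; n = 5–6 per group.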

For series [2], the target named is recombinant human CB1 (hCB1) (Homo sapiens, UniProt P21554). The series is described as follows: γ-[35S]GTP functional assay, hCB1. The series is classed as biochemical.
recombinant human CB1 (hCB1), sequence (P21554 whole entry): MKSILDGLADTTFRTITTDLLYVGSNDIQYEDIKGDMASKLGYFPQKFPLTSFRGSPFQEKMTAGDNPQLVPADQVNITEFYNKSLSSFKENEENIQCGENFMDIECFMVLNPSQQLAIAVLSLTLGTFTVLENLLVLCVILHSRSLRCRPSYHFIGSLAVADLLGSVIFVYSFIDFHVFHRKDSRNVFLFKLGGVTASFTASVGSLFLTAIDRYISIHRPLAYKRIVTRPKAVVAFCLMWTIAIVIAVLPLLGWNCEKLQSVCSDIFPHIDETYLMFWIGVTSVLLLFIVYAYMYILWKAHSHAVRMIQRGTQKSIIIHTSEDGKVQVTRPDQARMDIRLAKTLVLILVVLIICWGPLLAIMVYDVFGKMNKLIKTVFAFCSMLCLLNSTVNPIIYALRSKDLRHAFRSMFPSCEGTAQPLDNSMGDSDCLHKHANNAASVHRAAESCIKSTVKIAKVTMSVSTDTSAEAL
Series [3] deals with TC7.
The conditions of series [4]: PBS, pH 7.4, at 2.0 × 10^-4 M.
For series [5], the target named is K+ channel hERG (Homo sapiens, UniProt Q12809).
K+ channel hERG, sequence (Q12809 whole entry): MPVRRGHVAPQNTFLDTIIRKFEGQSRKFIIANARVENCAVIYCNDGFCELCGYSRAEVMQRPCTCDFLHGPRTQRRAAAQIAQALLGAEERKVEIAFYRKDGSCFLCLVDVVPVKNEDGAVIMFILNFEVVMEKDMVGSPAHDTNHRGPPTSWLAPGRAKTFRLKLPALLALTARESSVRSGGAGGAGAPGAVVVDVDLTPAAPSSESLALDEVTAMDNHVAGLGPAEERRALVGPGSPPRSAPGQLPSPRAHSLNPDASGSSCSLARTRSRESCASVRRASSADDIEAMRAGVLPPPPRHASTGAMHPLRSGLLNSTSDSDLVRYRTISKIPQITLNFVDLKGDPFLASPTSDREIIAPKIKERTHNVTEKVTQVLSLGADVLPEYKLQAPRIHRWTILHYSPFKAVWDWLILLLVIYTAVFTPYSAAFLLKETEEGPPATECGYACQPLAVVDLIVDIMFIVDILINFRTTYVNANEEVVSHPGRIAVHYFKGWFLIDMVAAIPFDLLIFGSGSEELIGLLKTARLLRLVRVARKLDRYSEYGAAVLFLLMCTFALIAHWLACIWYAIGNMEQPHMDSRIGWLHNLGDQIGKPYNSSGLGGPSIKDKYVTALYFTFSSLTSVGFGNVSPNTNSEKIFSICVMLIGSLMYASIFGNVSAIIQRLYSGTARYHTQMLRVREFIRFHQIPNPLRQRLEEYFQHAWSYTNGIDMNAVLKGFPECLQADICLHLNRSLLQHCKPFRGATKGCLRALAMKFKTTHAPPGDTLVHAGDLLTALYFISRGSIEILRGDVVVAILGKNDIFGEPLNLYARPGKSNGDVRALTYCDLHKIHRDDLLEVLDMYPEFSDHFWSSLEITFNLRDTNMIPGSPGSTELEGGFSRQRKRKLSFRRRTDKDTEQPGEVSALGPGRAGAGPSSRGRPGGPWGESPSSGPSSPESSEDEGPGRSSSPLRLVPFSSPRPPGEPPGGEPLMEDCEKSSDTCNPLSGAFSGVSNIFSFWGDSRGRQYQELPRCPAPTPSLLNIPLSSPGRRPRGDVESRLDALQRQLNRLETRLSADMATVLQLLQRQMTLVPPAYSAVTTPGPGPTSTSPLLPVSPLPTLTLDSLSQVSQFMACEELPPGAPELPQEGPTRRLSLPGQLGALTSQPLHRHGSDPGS
Series [6] has as its system strain TA98.
In series [7] the test system is neuropathic pain in spinal nerve ligation and paclitaxel-induced neuropathy models. The note with it: cited from earlier work.
Series [8] concerns the target hCB1 (Homo sapiens, UniProt P21554). The series can be described thus: Radioligand competitive binding assay, hCB1.
Series [9] concerns the target hCB2 (Homo sapiens, UniProt P34972). The series can be described thus: Radioligand competitive binding assay.
In series [10] the target is recombinant human CB2 (hCB2) (Homo sapiens, UniProt P34972). The series is described as follows: γ-[35S]GTP functional assay, hCB2. The series is classed as biochemical. The note with it: for γ-[35S]GTP hCB2 Emax: percentage relative to the efficacy of compound 7.
recombinant human CB2 (hCB2), sequence (P34972 whole entry): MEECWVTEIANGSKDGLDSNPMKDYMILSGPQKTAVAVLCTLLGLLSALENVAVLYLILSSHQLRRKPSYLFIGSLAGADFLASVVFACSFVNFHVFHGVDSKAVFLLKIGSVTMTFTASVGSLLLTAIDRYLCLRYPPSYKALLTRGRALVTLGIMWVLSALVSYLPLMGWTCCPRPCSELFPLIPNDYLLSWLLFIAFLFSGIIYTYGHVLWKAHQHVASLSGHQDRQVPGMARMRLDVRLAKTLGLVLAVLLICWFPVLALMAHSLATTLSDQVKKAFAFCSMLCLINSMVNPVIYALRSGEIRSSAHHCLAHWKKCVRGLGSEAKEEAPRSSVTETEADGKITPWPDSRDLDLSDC
Series [11] has as its system plasma protein. The note with it: 1.0E-05 M.
The mark [12] stands for this setting: read-out: Ki hCB2, CHO-K1 membranes, 1 nM [3H]7, mean ± SEM.

hCB1, sequence (P21554 whole entry): as the sequence (P21554 whole entry) above
hCB2, sequence (P34972 whole entry): as the sequence (P34972 whole entry) above

With `CN1CCCCC1Cn1cc(C(=O)c2cc([N+](=O)[O-])ccc2I)c2ccccc21` (stereo not shown) [Compound 1, AM1241, reference compound], in [1] (i.p., 1, 3 and 5 mg kg^-1), the “Effects on tactile allodynia versus vehicle” value is given as “not significantly different from the effects induced by the vehicle”. Moreover, in series [1], the “Effect on mechanical (tactile) allodynia” value is recorded as “did not affect the paw withdrawal threshold”.
`CC1(Cc2ccccc2)COc2ccc(C(=O)NC3CCCCC3)cc21` (stereo not shown) [Compound 14, 3-Benzyl-3-methyl-2,3-dihydrobenzofuran-5-carboxylic acid cyclohexylamide]: the EC50 (in general, the concentration that produces a half-maximal response) in series [2] is above 10000 nM.
On to `CC1(Cc2ccccc2)COc2cc(C(=O)NC3CCCCC3)ccc21` (stereo not shown) [Compound 17, 3-Benzyl-3-methyl-2,3-dihydrobenzofuran-6-carboxylic acid cyclohexylamide], for which the EC50 in [2] is above 10000 nM.
Take `CC1(Cc2ccccc2)COc2cc(C(=O)N3CCCCC3)ccc21` (stereo not shown) [Compound 18, 3-Benzyl-3-methyl-2,3-dihydrobenzofuran-6-carboxylic acid piperidine amide]: in [3], the “Intestinal permeability, assessment” value is “compatible with oral administration with no efflux”. In series [3] (TC7, pH 6.5/7.4), the “A–B permeability (% recovery)” value is listed as 63.5 ± 6.5% and the “B–A permeability (% recovery)” value worked out at 85.5 ± 0.5%. For the same compound, in series [3] (TC7, pH 6.5/7.4, 1.0E-05 M), the “A–B permeability” value is 52.2 ± 1.7 10^−6 cm s^−1 and the “B–A permeability” value was 16.2 ± 0.2 10^−6 cm s^−1. In [4], the Aqueous solubility amounted to 31.8 ± 1.8 μm μM. The Cardiac toxicity result in series [5] is “did not show any cardiac toxicity”. The “K+ channel hERG automated patch-clamp (cardiac toxicity)” value in series [5] (at 1 μM) is “inactive at 1 μm”. Moreover, the “Genetic toxicity (Ames test)” value in [6] (up to 10 μM) is listed as “No genetic toxicity”. Moreover, the “Ames test (strain TA98 +S9)” value in series [6] (with S9) is listed as below 0. Moreover, the “Ames test (strain TA98)” value in [6] (without S9) is reported as below 0. Besides, in series [7] (rats), the “Effect on locomotor behavior” value is given as “without affecting locomotor behavior”. Also, the “Effect on neuropathic pain” value in series [7] (spinal nerve ligation and paclitaxel-induced neuropathy models in rats) is “reversed neuropathic pain”. The Ki (as a rule, a dissociation constant, usually derived from enzyme kinetics or from competition with a known ligand) in [8] (read-out: Ki hCB1, mean ± SEM) is above 10000 nM. In addition, the Ki in series [9] (setting [12]) came to 422 ± 123 nM. Further, the “γ-[35S]GTP hCB2 Emax” value in [10] came to 88.3%. Besides, in [11], the “Protein bound (human)” value came out at 82.8 ± 11.1% and the “Protein recovery (human)” value is recorded as 95.6 ± 13.6%.
With `CCC/C=C/CC1(C)COc2cc(C(=O)N3CCCCC3)ccc21` (stereo not shown) [Compound 19], the “%MPE for reversing mechanical allodynia versus vehicle” value in [1] (i.p., 15 mg kg^-1) is reported as “significantly different (P <0.05) from that of the vehicle”. Moreover, the “Effect on mechanical (tactile) allodynia” value in series [1] is recorded as “suppressed mechanical allodynia”. The “γ-[35S]GTP hCB1 Emax” value in series [2] (percentage relative to the efficacy of compound 7) was 60%. In addition, the inhibition constant (Ki) in series [9] (setting [12]) was found to be 83.6 ± 23.8 nM. Moreover, in series [10], the “γ-[35S]GTP hCB2 Emax” value came to 97.1%.
With `CCC/C=C/CC1(C)COc2cc(C(=O)NC3CCCCC3)ccc21` (stereo not shown) [Compound 20, 3-((E)-Hex-2-enyl)-3-methyl-2,3-dihydrobenzofuran-6-carboxylic acid cyclohexylamide], the half-maximal effective concentration (EC50) in series [2] was above 10000 nM; in series [10] it was 839 ± 5.5 nM. Also, the Ki in series [8] and in [9] was above 1000 nM in each case.
In the case of `CC1(Cc2ccccc2)COc2cc(C(=O)N3CCOCC3)ccc21` (stereo not shown) [Compound 22, (3-Benzyl-3-methyl-2,3-dihydrobenzofuran-6-yl)morpholinomethanone], the EC50 in series [2] was above 10000 nM; in [10], 5583 ± 4.4 nM.
The corresponding values for `CN(C(=O)c1ccc2c(c1)OCC2(C)Cc1ccccc1)C(C)(C)C` (stereo not shown) [Compound 23, 3-Benzyl-N-tert-butyl-N,3-dimethyl-2,3-dihydrobenzofuran-6-carboxamide] are 2580 ± 1.5 nM and 95.3 ± 1.8 nM.
Consider `CC1(Cc2ccccc2)COc2cc(C(=O)NCC3CCOCC3)ccc21` (stereo not shown) [Compound 24, 3-Benzyl-3-methyl-2,3-dihydrobenzofuran-6-carboxylic acid (tetrahydropyran-4-ylmethyl)amide], for which the EC50 in series [2] was above 10000 nM; in series [10] it was 659 ± 1.4 nM.
For `CC1(Cc2cccc3ccccc23)COc2cc(C(=O)NC3CCCCC3)ccc21` (stereo not shown) [Compound 27, 3-Methyl-3-naphthalen-1-ylmethyl-2,3-dihydrobenzofuran-6-carboxylic acid cyclohexylamide], in that order: above 10000 nM and above 10000 nM.
Consider `CC1(Cc2cccc3ccccc23)COc2cc(C(=O)N3CCCCC3)ccc21` (stereo not shown) [Compound 28, (3-Methyl-3-naphthalen-1-ylmethyl-2,3-dihydrobenzofuran-6-yl)-piperidin-1-ylmethanone], for which the concentration giving a half-maximal response (EC50) in [2] and in series [10] was above 10000 nM throughout.
As for `CC1(Cc2ccc3ccccc3c2)COc2cc(C(=O)N3CCCCC3)ccc21` (stereo not shown) [Compound 29, (3-Methyl-3-naphthalen-2-ylmethyl-2,3-dihydrobenzofuran-6-yl)-piperidin-1-ylmethanone], the EC50 in series [2] was above 10000 nM; in [10] it was 875 ± 1.4 nM. Also, the inhibition constant (Ki) in series [8] turned out to be 430 ± 39 nM; in series [9] it was 490 ± 45 nM.
Take `CC1(Cc2ccc(Cl)cc2)COc2cc(C(=O)N3CCCCC3)ccc21` (stereo not shown) [Compound 30, [3-(4-Chlorobenzyl)-3-methyl-2,3-dihydrobenzofuran-6-yl]piperidin-1-ylmethanone]: the EC50 in series [2] was 1363 ± 1.4 nM; in series [10], 56.2 ± 1.2 nM. In addition, in [2] (read-out: γ-[35S]GTP hCB1 Emax), the Emax (in general, the greatest response seen or fitted, relative to the assay's reference) came out at 86.9%. Besides, the Ki in series [9] was 123 ± 16.5 nM.
For the compound `COc1ccc(CC2(C)COc3cc(C(=O)N4CCCCC4)ccc32)cc1` (stereo not shown) [Compound 31, [3-[(4-Methoxyphenyl)methyl]-3-methyl-2,3-dihydrobenzofuran-6-yl]-(1-piperidyl)methanone], the values for the EC50 in series [2] and in series [10] were above 10000 nM and 235 nM, respectively.
On to `CC1(Cc2ccncc2)COc2cc(C(=O)N3CCCCC3)ccc21` (stereo not shown) [Compound 32, [3-Methyl-3-(4-pyridylmethyl)-2,3-dihydrobenzofuran-6-yl]-(1-piperidyl)methanone], for which the results for the EC50 in [2] and in series [10] were above 10000 nM and 2800 nM, respectively.
As for `C[C@@]1(Cc2ccccc2)COc2cc(C(=O)N3CCCCC3)ccc21` [Compound 33, (S)-3-Benzyl-3-methyl-2,3-dihydrobenzofuran-6-carboxylic acid piperidine amide], in series [10], the “γ-[35S]GTP hCB2 Emax” value is 86%.
As for `C[C@]1(Cc2ccccc2)COc2cc(C(=O)N3CCCCC3)ccc21` [Compound 34, (R)-3-benzyl-3-methyl-2,3-dihydrobenzofuran-6-carboxylic acid piperidine amide], the “γ-[35S]GTP hCB2 Emax” value in [10] is 43.3%.
